# Data from ChEMBL document CHEMBL1149835, “Citrinin dimers from the halotolerant fungus Penicillium citrinum B-57” (J Nat Prod, 2008).
# What was measured:
# [1] = system: Radical scavenging activity; assay: Antioxidant activity assessed as DPPH free radical scavenging activity after 30 mins; format: functional
# Method in brief: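 DPPH dissolved in MeOH; 160 µL of reaction mixture containing test sample combined with 40 µL DPPH solution, kept in the dark 30 min. Absorbance read at 520 nm and percent inhibition calculated. IC50 (µM giving 50% inhibition of DPPH radical) derived from the log-dose inhibition curve. L-ascorbic acid served as positive control.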
# [2] = Cytotoxicity against mouse NS1 cells; format: functional
# A549 = assay: Cytotoxicity against human A549 cells after 24 hrs by SRB assay; format: functional, cell-based; conditions: A549, 24 h
# Method in brief: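 SRB method: cells plated at 2 × 10^5 cells/mL, then test solutions in MeOH added and cultured a further 24 h. Cells fixed with 12% trichloroacetic acid, stained with 0.4% SRB, absorbance read at 515 nm. IC50 (concentration inhibiting proliferation 50%) calculated from the linear portion of log dose-response curves; paclitaxel positive control.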
# Bel-7402 = assay: Cytotoxicity against human Bel7402 cells after 24 hrs by SRB assay; format: functional, cell-based; conditions: Bel-7402, 24 h
# P388 = assay: Cytotoxicity against mouse P388 cells after 72 hrs by MTT assay; format: functional, cell-based; conditions: P388, 72 h
# Method in brief: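 P388 and HL-60 cells seeded at 5 × 10^4 cells/mL and pre-incubated 24 h. Test solutions in MeOH added, then 72 h exposure. MTT (5 mg/mL solution) added for 4 h, formazan dissolved in DMSO, absorbance read at 540 nm. IC50 taken from the linear part of log dose-response curves. Paclitaxel as positive control.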
# HL-60 = assay: Cytotoxicity against human HL60 cells after 72 hrs by MTT assay; format: functional, cell-based; conditions: HL-60, 72 h
IC50 [1] [µM],SMILES,other results
3.8,Cc1cc(O)c(C)c(O)c1C,
22.7,O=C1O[C@H]([C@@H](O)CO)C(O)=C1O [ASCORBIC ACID],
58.7,CC1=C([C@H](C)[C@@H](C)OC=O)C(=O)C2=C(C1=O)[C@@H]1O[C@H](C)[C@@H](C)c3c(C)c(O)cc(c31)O2 [CITRININ H1],
0.8,Cc1cc(O)cc(O)c1 [ORCINOL],
,CC(=O)O[C@H]1C(=O)[C@@]2(C)[C@H]([C@H](OC(=O)c3ccccc3)[C@]3(O)C[C@H](OC(=O)[C@H](O)[C@@H](NC(=O)c4ccccc4)c4ccccc4)C(C)=C1C3(C)C)[C@]1(OC(C)=O)CO[C@@H]1C[C@@H]2O [PACLITAXEL],IC50 (A549): 0.93 µM
55.3,Cc1c([C@H](C)[C@H](C)O)c(O)c2oc3cc(=O)c(C)c4c-3c(c2c1O)O[C@H](C)[C@H]4C [PENNICITRINONE C],IC50 (Bel-7402): > 50 µM; IC50 (A549): > 50 µM; IC50 (P388): > 50 µM; IC50 (HL-60): > 50 µM
796,Cc1c([C@H](C)[C@@H](C)O)cc(O)c(C(=O)O)c1O [PHENOL A ACID],
22.5,Cc1c(O)cc(O)cc1[C@H](C)[C@@H](C)O [PHENOL A],
> 1000,Cc1c(O)c(C)c2c(c1O)C(=O)OC(C)(O)C2 (centres undefined) [SCLEROTININ B],

SMILES,IC50 [1] [µM],other results
CC1=C2C(=CO[C@H](C)[C@H]2C)C(O)=C(C(=O)O)C1=O [CITRININ],160,
Cc1c2c(c3oc4cc(=O)c(C)c5c-4c(c3c1O)O[C@H](C)[C@H]5C)O[C@H](C)[C@H]2C [DICITRININ A],10.6,LD99 [2]: 6.3 µg/mL
Cc1c(O)c(C(=O)O)c(O)c2c1[C@H](C)[C@@H](C)OC2 [DIHYDROCITRININ],123,
Cc1c(O)c(C(=O)O)c(O)c2c1[C@H](C)[C@@H](C)OC2=O [DIHYDROCITRINONE],> 1000,
Cc1c(O)c2c(c3c1[C@H](C)[C@@H](C)O3)Oc1cc(O)c(C)c3c1[C@H]2O[C@H](C)[C@H]3C [PENICITRINOL A],26.8,
CO[C@@]12O[C@H](C)[C@@H](C)C1=C(C)C(=O)C1=C2Oc2cc(O)c(C)c3c2[C@H]1O[C@H](C)[C@H]3C [PENICITRINOL B],291,IC50 (Bel-7402): > 50 µM; IC50 (A549): > 50 µM; IC50 (P388): > 50 µM; IC50 (HL-60): > 50 µM
